The values below come from article PMC8480316 (Chemical Science, 2021).

Where a SMILES comes first, the peptide text is derived from it. Bridges are numbered along the chain shown (N, C = ends). The star is where a group is joined. βGlc = OC[C@H]1O[C@@H](*)[C@H](O)[C@@H](O)[C@@H]1O

Series [1] addresses toll-like receptor 4 (TLR4) (Homo sapiens, UniProt O00206). In kind it is binding. The conditions noted are these: ELISA, result in words. The gist of the method: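 Antagonism of LPS–TLR4 binding measured by ELISA, read as optical density at 450 nm. Each sample was run as four parallel experiments, with OD reported as mean ± standard deviation. IC50 values were derived from dose–response curves.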

The next series can be described thus: thermal stability assay. The conditions noted are these: heating experiments, 95 °C for 3 h. Format: physicochemical.
A further series has as its system carboxypeptidase Y. The series can be described thus: carboxypeptidase Y-treatment experiments. In kind it is in vitro ADME. The conditions noted are these: 28 °C for 12 h, pH 6.0.

toll-like receptor 4 (TLR4), sequence (O00206 24-839): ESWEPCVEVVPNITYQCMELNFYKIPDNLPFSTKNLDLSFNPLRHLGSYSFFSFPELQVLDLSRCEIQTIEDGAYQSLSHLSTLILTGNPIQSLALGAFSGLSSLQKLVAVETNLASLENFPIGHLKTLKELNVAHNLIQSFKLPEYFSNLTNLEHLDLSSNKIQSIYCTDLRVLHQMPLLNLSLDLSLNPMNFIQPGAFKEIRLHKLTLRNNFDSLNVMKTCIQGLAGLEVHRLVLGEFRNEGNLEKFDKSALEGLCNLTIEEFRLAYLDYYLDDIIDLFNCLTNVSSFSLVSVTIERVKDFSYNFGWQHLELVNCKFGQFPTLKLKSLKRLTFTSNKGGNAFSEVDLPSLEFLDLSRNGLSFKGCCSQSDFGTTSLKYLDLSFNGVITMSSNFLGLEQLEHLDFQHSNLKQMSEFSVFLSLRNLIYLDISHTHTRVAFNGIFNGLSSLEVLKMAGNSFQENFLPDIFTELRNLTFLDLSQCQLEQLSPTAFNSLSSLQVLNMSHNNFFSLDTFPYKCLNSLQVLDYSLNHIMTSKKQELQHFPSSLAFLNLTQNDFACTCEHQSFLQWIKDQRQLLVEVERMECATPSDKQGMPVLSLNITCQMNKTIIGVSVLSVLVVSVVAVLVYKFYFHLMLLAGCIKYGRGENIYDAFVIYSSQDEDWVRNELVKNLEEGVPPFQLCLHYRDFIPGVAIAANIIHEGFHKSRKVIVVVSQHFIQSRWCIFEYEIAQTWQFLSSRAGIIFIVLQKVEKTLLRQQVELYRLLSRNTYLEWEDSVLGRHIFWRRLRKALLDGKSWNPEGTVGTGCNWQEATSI
toll-like receptor 4 (TLR4), sequence (Q9Y6Y9 17-160 partner limits assumed): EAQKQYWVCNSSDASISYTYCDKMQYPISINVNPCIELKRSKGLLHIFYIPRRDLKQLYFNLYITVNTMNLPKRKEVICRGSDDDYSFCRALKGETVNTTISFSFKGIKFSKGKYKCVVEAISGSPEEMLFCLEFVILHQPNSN

Consider `CC[C@H](C)[C@@H]1NC(=O)[C@H](C(C)C)NC(=O)[C@H](C(C)C)NC(=O)[C@H](CC(C)C)NC(=O)C[C@@H](C(=O)N[C@@H](Cc2c[nH]c3ccccc23)C(=O)N[C@@H](CC(N)=O)C(=O)N[C@@H](C)C(=O)N2CCC[C@H]2C(=O)NCC(=O)N[C@@H](Cc2c[nH]c3ccccc23)C(=O)N[C@@H](Cc2ccc(O[C@@H]3O[C@H](CO)[C@@H](O)[C@H](O)[C@H]3O)cc2)C(=O)O)NC(=O)[C@H](C)NC(=O)[C@H](CCC(N)=O)NC(=O)[C@H](C(C)C)NC1=O` [compound 20, stlassin F15Y-I] (LVVIVQADWNAPGWY(βGlc)-OH; lactam N-8), for which the “antagonistic (inhibitory) activity against the binding of LPS to TLR4” value in series [1] was “comparable inhibitory activities to stlassin (1)”.
On the same count and under the same terms, under stlassin I4C [compound 21] stands “comparable inhibitory activities to stlassin (1)”.
For stlassin V2C/A11C [compound 18], in the series “thermal stability assay”, the thermal stability entry is given as “similarly high stability to that of 1”. Further, the proteolytic stability result with carboxypeptidase Y is given as “similarly high stability to that of 1”.
